The values below come from paper PMC9082424 (RSC Advances, 2018).

Bounds are passed on as bounds.

The target of assay [1] is T1, α-glucosidase (Saccharomyces cerevisiae, UniProt P53341). Description: α-Glucosidase inhibitory assay in vitro. The settings on record: for α-Glucosidase inhibitory activity (in words): up to the highest tested concentration. Type of assay: biochemical.
The target of assay [2] is T1, α-glucosidase. Description: Steady-state kinetic analysis of α-glucosidase inhibition. The format is biochemical. A digest of the protocol:
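Yeast α-glucosidase (final 0.025 U mL−1, in 75 mM phosphate buffer pH 7.4) premixed with test compound at several concentrations for 10 min at 37 °C. 4-NPGP (50–200 μM) added to start the reaction. 4-Nitrophenol followed at 405 nm every 30 s for 10 min, with initial velocity taken as ΔA per min. Analysed by Lineweaver–Burk plots. Ki came from secondary plots of slopes, and Ki′ from secondary plots of apparent 1/Vmax, against inhibitor concentration. Three independent experiments.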

T1 sequence (P53341 whole entry): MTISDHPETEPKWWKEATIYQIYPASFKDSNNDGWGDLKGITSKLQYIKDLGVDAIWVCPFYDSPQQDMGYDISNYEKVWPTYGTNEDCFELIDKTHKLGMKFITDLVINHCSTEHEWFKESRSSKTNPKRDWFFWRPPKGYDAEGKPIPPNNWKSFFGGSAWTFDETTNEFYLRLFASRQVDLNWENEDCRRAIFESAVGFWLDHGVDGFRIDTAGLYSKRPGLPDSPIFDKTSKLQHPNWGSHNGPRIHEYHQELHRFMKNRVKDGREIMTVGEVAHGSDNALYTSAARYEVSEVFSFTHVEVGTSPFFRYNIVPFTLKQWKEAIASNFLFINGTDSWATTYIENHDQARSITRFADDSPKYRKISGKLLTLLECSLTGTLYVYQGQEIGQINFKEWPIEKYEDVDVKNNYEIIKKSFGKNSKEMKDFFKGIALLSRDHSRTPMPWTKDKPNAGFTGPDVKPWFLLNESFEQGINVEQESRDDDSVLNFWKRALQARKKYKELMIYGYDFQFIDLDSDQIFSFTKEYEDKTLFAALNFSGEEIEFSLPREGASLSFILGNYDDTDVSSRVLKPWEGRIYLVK

`O=C(/C=C/c1ccc(O)c(O)c1)O[C@H](Cc1ccc(O)c(O)c1)C(=O)O` [RA, rosmarinic acid] registered an IC50 in assay [1] of over 200 µM.

In assay [1], `O=C(/C=C/c1ccc(O)c(O)c1/C=C/c1ccc(O)c(O)c1)O[C@H](Cc1ccc(O)c(O)c1)C(=O)O` [SAA, salvianolic acid A] yielded a half-inhibitory concentration (IC50) of 19.3 ± 0.89 µM. Also, the inhibitory constant (Ki) in assay [2] came to 21.2 µM. Besides, the Inhibition mode entry in assay [2] (with respect to substrate 4-NPGP (50–200 μM)) is reported as “competitive inhibition”.

The molecule `O=C(O)/C=C/c1ccc(O)c(O)c1` [CA, caffeic acid] yielded an IC50 in assay [1] of over 100 µM.

Turning to `Cc1coc2c1C(=O)C(=O)c1c-2ccc2c1CCCC2(C)CO` (stereo not shown) [TS-IIB, tanshinone IIB], in assay [1], the IC50 is over 100 µM and the “α-Glucosidase inhibitory activity (in words)” value is recorded as “weak inhibitory activity”.

Molecule `CC(C)C1=Cc2ccc3c(c2C(=O)C1=O)CCCC3(C)C` [MT, miltirone] came in with an IC50 in assay [1] of over 100 µM.

For `C[C@H]1[C@H](C)CC[C@]2(C(=O)O)CC[C@]3(C)C(=CC[C@@H]4[C@@]5(C)CC[C@H](O)C(C)(C)[C@@H]5CC[C@]43C)[C@H]12` [UA, ursolic acid], the “α-Glucosidase inhibitory activity (in words)” value in assay [1] was “weak inhibitory activity”.

As to `O=C(/C=C/c1ccc(O)c2c1[C@H](C(=O)O)[C@@H](c1ccc(O)c(O)c1)O2)O[C@H](Cc1ccc(O)c(O)c1)C(=O)O` [LA, lithospermic acid], in assay [1], the 50% inhibitory concentration (IC50) is over 100 µM and the “α-Glucosidase inhibitory activity (in words)” value is given as “weak inhibitory effect”.

Molecule `Cc1coc2c1C(=O)C(=O)c1c-2ccc2c1CCCC2(C)C` [TS-IIA, tanshinone IIA] came in with an IC50 in assay [1] of over 100 µM.

Consider `C[C@H]1COC2=C1C(=O)C(=O)c1c2ccc2c1CCCC2(C)C` [CTS, cryptotanshinone], for which, in assay [1], the IC50 is over 100 µM.
